Measurements as given in ChEMBL document CHEMBL1141456, “Ca2+ channel alpha2-delta ligands for the treatment of neuropathic pain” (J Med Chem, 2007).

Assays:
[1] = Displacement of [3H]gabapentin from alpha2-delta calcium channel in pig brain; design: species or system Sus scrofa
Outline: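 Competition binding of [3H]gabapentin to partially purified pig forebrain membranes. IC50, in nM, is the concentration giving half-maximal inhibition of specific [3H]gabapentin binding.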

[2] = Dissociation constant, pKa of the compound; format: physicochemical

Row | Compound | IC50 [1] | pKa [2]
1 | NCC1(Cc2n[nH]c(=O)o2)CCCCC1 | > 10 µM | 7.18
2 | NCC1(Cc2nnn[nH]2)CCCCC1 | 0.1 µM | –
3 | Cn1nnnc1CC1(CN)CCCCC1 | > 10 µM | –
4 | NCC1(Cc2nnn[nH]2)CCCCCC1 | 0.1 µM | –
5 | CC(C)CC(CN)c1nnn[nH]1 (stereo not given) | 0.17 µM | 3.74
6 | NCC1(Cc2noc(=O)[nH]2)CCCCC1 | – | 5.24
7 | NCC1(CC(=O)O)CCCCC1 [GABAPENTIN] | 0.087 µM | 4.1
